The record followed here is ChEMBL document CHEMBL3124924, “Bifunctional ethyl 2-amino-4-methylthiazole-5-carboxylate derivatives: synthesis and in vitro biological evaluation as antimicrobial and anticancer agents” (2014).

The structures appear in SMILES notation. In brackets after ≈: the same amount, converted by molar mass. Activity calls are given as the source filed them.

Assay [1] relates to Candida albicans. Description: Antifungal activity against Candida albicans ATCC 10231 assessed as growth inhibition at 1 mg/mL after 48 hrs by agar-cup diffusion method. It counts as functional. The conditions noted are these: ATCC 10231, 48 h, read-out: DIZ. The gist of the method: (§1)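 Agar-cup diffusion: 1 mL of 6 h broth culture seeded per 100 mL molten sterile agar at 45 °C and poured into plates. 8 mm cups cut, each filled with 0.1 mL of 1 mg/mL test solution. Incubated 37 °C for 24 h, 48 h for C. albicans. DMSO control per organism. Inhibition zone diameter in mm, mean of three measurements.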

Assay [2] deals with Escherichia coli. Description: Antibacterial activity against Escherichia coli ATCC 25922 assessed as growth inhibition at 1 mg/mL after 24 hrs by agar-cup diffusion method. The conditions noted are these: ATCC 25922, 24 h, read-out: DIZ. It counts as functional. The gist of the method: as §1
In assay [3] the test system is Bacillus spizizenii. Description: Antibacterial activity against Bacillus subtilis ATCC 6633 assessed as growth inhibition at 1 mg/mL after 24 hrs by agar-cup diffusion method. It counts as functional. As to conditions: ATCC 6633, 24 h, read-out: DIZ. The gist of the method:
as §1

The test system of another assay is Aspergillus niger. Description: Antifungal activity against Aspergillus niger assessed as growth inhibition at 1 mg/mL after 24 hrs by agar-cup diffusion method. It counts as functional, organism-based. In a few lines: as §1
Assay [4] relates to Candida albicans. Kind of assay: Fungicidal activity against Candida albicans ATCC 10231 after 18 hrs. Type of assay: functional. The conditions noted are these: ATCC 10231, 18 h. The gist of the method:
(§2)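 Continuation of the broth-dilution MIC test. A loopful from each tube without visible growth spread on a quarter of a Mueller-Hinton agar plate and incubated 18 h. Lowest concentration giving no growth on subculture taken as the MBC.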

Assay [5] concerns Candida albicans. Description: Antifungal activity against Candida albicans ATCC 10231 assessed as growth inhibition after 48 hrs by two-fold serial dilution assay. It counts as functional. The conditions noted are these: ATCC 10231, 48 h. In a few lines:
(§3)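 Twofold serial broth dilution run on compounds giving inhibition zones of 13 mm or more. Organisms pre-grown in suitable broth at 37 °C, 24 h for bacteria and 48 h for fungi. Dilution series 200, 100, 50, 25, 12.5, 6.25. Each 5 mL tube inoculated with 0.1 mL and incubated 37 °C for 48 h. Tubes scored for presence or absence of growth.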

In assay [6] the test system is Pseudomonas aeruginosa. Description: Bactericidal activity against Pseudomonas aeruginosa ATCC 27853 after 18 hrs. It counts as functional. The conditions noted are these: ATCC 27853, 18 h. In a few lines:
as §2

The subject of assay [7] is Pseudomonas aeruginosa. Description: Antibacterial activity against Pseudomonas aeruginosa ATCC 27853 assessed as growth inhibition after 48 hrs by two-fold serial dilution assay. As to conditions: ATCC 27853, 48 h. Type of assay: functional. In a few lines:
as §3

The test system of assay [8] is Escherichia coli. Description: Bactericidal activity against Escherichia coli ATCC 25922 after 18 hrs. It counts as functional. The conditions noted are these: ATCC 25922, 18 h. In a few lines: as §2
Assay [9] relates to Escherichia coli. Description: Antibacterial activity against Escherichia coli ATCC 25922 assessed as growth inhibition after 48 hrs by two-fold serial dilution assay. Type of assay: functional. The conditions noted are these: ATCC 25922, 48 h. In a few lines: as §3
For assay [10], the system named is Bacillus spizizenii. Kind of assay: Bactericidal activity against Bacillus subtilis ATCC 6633 after 18 hrs. Type of assay: functional. The conditions noted are these: ATCC 6633, 18 h. The gist of the method:
as §2

Assay [11] relates to Bacillus spizizenii. Kind of assay: Antibacterial activity against Bacillus subtilis ATCC 6633 assessed as growth inhibition after 48 hrs by two-fold serial dilution assay. As to conditions: ATCC 6633, 48 h. Type of assay: functional. The gist of the method:
as §3

Assay [12] relates to Staphylococcus aureus. Kind of assay: Bactericidal activity against Staphylococcus aureus ATCC 6538 after 18 hrs. Type of assay: functional. As to conditions: ATCC 6538, 18 h. In a few lines: as §2
Assay [13] has as its system Staphylococcus aureus. Kind of assay: Antibacterial activity against Staphylococcus aureus ATCC 6538 assessed as growth inhibition after 48 hrs by two-fold serial dilution assay. It counts as functional. The conditions noted are these: ATCC 6538, 48 h. The gist of the method:
as §3

Assay [14] relates to Staphylococcus aureus. Description: Antibacterial activity against Staphylococcus aureus ATCC 6538 assessed as growth inhibition at 1 mg/mL after 24 hrs by agar-cup diffusion method. The conditions noted are these: ATCC 6538, 24 h, read-out: DIZ. Type of assay: functional. In a few lines: as §1
Assay [15] concerns Pseudomonas aeruginosa. Kind of assay: Antibacterial activity against Pseudomonas aeruginosa ATCC 27853 assessed as growth inhibition at 1 mg/mL after 24 hrs by agar-cup diffusion method. It counts as functional. The conditions noted are these: ATCC 27853, 24 h, read-out: DIZ. The gist of the method:
as §1

By MFC is commonly meant the lowest tested concentration that kills the fungus rather than only halting it. The low end stands for greater fungicidal potency, the high end for weaker fungicidal potency. Broadly, the MIC is the smallest concentration in the dilution series that meets the test's criterion for growth inhibition. For orientation: MBC means the smallest concentration meeting the test's criterion for killing. Take `CCOC(=O)c1sc(NC(=S)Nc2ccc(F)cc2)nc1C`: the zone of inhibition at 1000 µg/mL in the assay on Candida albicans [1], in the assay on Escherichia coli [2], in the assay with Bacillus spizizenii [3], in the assay with Staphylococcus aureus [14] and in the assay on Pseudomonas aeruginosa [15] was over 13 mm each time. The “growth inhibition (GI)” value with Aspergillus niger was “inactive”. In the assay with Candida albicans [4], this compound gave a minimum fungicidal concentration (MFC) of 50 µg/mL (≈ 147 µM). The MIC in the assay on Candida albicans [5] came to 25 µg/mL (≈ 73.7 µM); in the assay with Pseudomonas aeruginosa [7] it was 100 µg/mL (≈ 295 µM); in the assay with Escherichia coli [9] it was 25 µg/mL (≈ 73.7 µM); with Bacillus spizizenii [11], 25 µg/mL (≈ 73.7 µM); in the assay with Staphylococcus aureus [13], 12.5 µg/mL (≈ 36.8 µM). The MBC came out at 100 µg/mL (≈ 295 µM) with Pseudomonas aeruginosa [6], 25 µg/mL (≈ 73.7 µM) against Escherichia coli [8], 25 µg/mL (≈ 73.7 µM) in the assay on Bacillus spizizenii [10] and 12.5 µg/mL (≈ 36.8 µM) against Staphylococcus aureus [12].
Consider `CCOC(=O)c1sc(NC(=O)CN2CCOCC2)nc1C`, for which the zone of inhibition at 1000 µg/mL in the assay on Candida albicans [1], in the assay with Escherichia coli [2], in the assay on Bacillus spizizenii [3], with Staphylococcus aureus [14] and with Pseudomonas aeruginosa [15] was over 13 mm each time. The “growth inhibition (GI)” value with Aspergillus niger is “inactive”. In the assay with Candida albicans [4], this compound showed an MFC of 100 µg/mL (≈ 319 µM). Further, the MIC in the assay with Candida albicans [5] turned out to be 100 µg/mL (≈ 319 µM); with Bacillus spizizenii [11], 100 µg/mL (≈ 319 µM); with Staphylococcus aureus [13] it was 50 µg/mL (≈ 160 µM). The MBC came out at 100 µg/mL (≈ 319 µM) against Bacillus spizizenii [10] and 50 µg/mL (≈ 160 µM) against Staphylococcus aureus [12].
In the case of `CCOC(=O)c1sc(NC(=O)C(F)(F)F)nc1C`, the zone of inhibition at 1000 µg/mL in the assay with Candida albicans [1], in the assay on Escherichia coli [2], in the assay with Bacillus spizizenii [3], in the assay with Staphylococcus aureus [14] and with Pseudomonas aeruginosa [15] was over 13 mm throughout. In the assay with Aspergillus niger, the “growth inhibition (GI)” value is “inactive”. The MFC against Candida albicans [4] was found to be 100 µg/mL (≈ 354 µM). In addition, the minimum inhibitory concentration (MIC) with Candida albicans [5], in the assay with Escherichia coli [9], in the assay on Bacillus spizizenii [11] and in the assay with Staphylococcus aureus [13] was 100 µg/mL (≈ 354 µM) throughout. Further, the MBC against Escherichia coli [8], in the assay on Bacillus spizizenii [10] and against Staphylococcus aureus [12] was 100 µg/mL (≈ 354 µM) each time.
